Shown are actives, neighbours in structure and some others; about 3.7% of the full set was active somewhere.
AHR act: activates the human aryl hydrocarbon receptor. AID 2796. activation, % at 5 µM. P35869. AHR-responsive luciferase reporter cells, luminescence. actives 2.5% (n = 320,000); in the data active = activation above about 47%;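 note: 0% = vehicle wells and 100% = reference agonist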
Target sequence (P35869 whole entry, looked up): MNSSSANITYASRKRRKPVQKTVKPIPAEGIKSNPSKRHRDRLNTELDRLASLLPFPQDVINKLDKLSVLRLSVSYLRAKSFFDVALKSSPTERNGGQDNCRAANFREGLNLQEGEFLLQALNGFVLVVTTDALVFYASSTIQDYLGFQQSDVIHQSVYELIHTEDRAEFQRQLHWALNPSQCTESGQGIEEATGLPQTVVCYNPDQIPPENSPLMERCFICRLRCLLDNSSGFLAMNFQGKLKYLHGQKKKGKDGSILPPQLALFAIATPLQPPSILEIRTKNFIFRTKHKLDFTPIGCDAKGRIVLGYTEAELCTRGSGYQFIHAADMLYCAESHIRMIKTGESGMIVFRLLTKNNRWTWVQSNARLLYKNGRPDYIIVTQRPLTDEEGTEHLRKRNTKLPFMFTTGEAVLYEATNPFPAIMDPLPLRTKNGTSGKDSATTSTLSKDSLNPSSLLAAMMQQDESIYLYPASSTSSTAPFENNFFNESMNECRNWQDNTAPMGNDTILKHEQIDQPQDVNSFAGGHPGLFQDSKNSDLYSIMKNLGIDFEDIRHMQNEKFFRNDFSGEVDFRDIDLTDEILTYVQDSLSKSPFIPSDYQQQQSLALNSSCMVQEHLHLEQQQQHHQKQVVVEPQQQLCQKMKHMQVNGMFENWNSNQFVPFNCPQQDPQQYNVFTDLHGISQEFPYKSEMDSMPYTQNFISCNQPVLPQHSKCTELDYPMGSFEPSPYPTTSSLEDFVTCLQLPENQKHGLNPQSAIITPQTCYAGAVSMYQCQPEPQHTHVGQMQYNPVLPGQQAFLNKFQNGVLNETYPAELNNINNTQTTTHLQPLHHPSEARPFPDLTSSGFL
GAA850 FXN act: frataxin GAA850 promoter activation; HEK293 lucGAA850 FXN promoter luciferase reporter, 24 h; percent of 10 µM SAHA response; activation, % at 6 µM; actives 0.56% (n = 360,000); AID 540364;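 active = activation above the average of all compounds screened plus 3 SD, cutoff fixed separately per campaign, cut at about 7.5% in these data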;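 note: 0% = DMSO wells and 100% = 10 µM SAHA wells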
SR-BI DiI-HDL act: SR-BI HDL lipid transfer activation. activation, % at 12.5 µM. actives 0.096% (n = 320,000). CHO ldlA[mSR-BI] cells, DiI-HDL uptake fluorescence, 3 h; 100 = double the neutral-control signal;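 active = mean replicate activation of at least 60% and every replicate at or above 60%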;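 note: 0% = median plate neutral-control signal and 100% = twice that signal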
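System: LDL receptor-deficient CHO ldlA cells overexpressing murine SR-BI | Timing: 3 h uptake period with compound, 37 °C | Medium: HEPES-buffered (25 mM, pH 7.4) F12 plus 0.5% BSA | Dosing: Single-point compound dose | Signal: Bottom-read fluorescence, 550/595 nm | Read-out: Retained DiI signal reflecting DiI-HDL uptake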
SR-BI DiI inh: mouse SR-BI HDL lipid transfer inhibition; ldlA[mSR-BI] CHO cells, DiI-HDL uptake fluorescence, 3 h; inhibition, % at 12.5 µM; actives 0.96% (n = 320,000);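 active = mean replicate inhibition of at least 70% and a set share of replicates each scoring 70 or more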;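 note: 0% = median of neutral control wells and 100% = median of positive control wells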
JMJD2C inh: human JMJD2C demethylase inhibition; inhibition, % at 2.35 µM; AID 2099; Q9H3R0; actives 0.069% (n = 330,000); GST-JMJD2C(1-420) H3K9me3 demethylation, DELFIA europium;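 active = more than half of a compound's replicate wells show inhibition beyond 50%, single wells judged on their own value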;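 note: signal counts dimethyl H3K9 product captured on neutravidin plate; 0% = median of DMSO wells and 100% = 0.3 times that DMSO median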
GAA30 FXN cntr: GAA30 FXN promoter activation counter-screen; shares compounds with GAA850 FXN act; activation, % at 6 µM; AID 588350; HEK293 lucGAA30 FXN promoter luciferase, 24 h; DMSO = 0%, 5 µM ipriflavone = 100%; actives 66% (n = 1,900);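 active = mean activation above the mean of solvent-only control wells plus 3 SD, cut at about 22% in these data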;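 note: counterscreen of GAA850 promoter hits where activity marks nonselective or luminescence artifacts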
FXN GAA850 conf: GAA850 FXN promoter activation confirmation; shares compounds with GAA850 FXN act; HEK293 lucGAA850 FXN promoter luciferase reporter, 24 h; 100% = activation by SAHA; activation, % at 6 µM; actives 86% (n = 1,900); AID 588351;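 active = mean activation above a set limit taken from the primary screen, cut at about 8% in these data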;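 note: 0% = DMSO wells and 100% = 10 µM SAHA wells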
The depositor's hits bear a star; i = inactive; ? = inconclusive; / = not tested or not shown.

SMILES	AHR act	GAA850 FXN act	SR-BI DiI-HDL act	SR-BI DiI inh	JMJD2C inh	GAA30 FXN cntr	FXN GAA850 conf
Oc1ccc(Cl)cc1C1=NNC(c2cc(Br)cc3c2OCOC3)C1 (stereo not given)	30	3	-63	63	-6	/	/
O=C1C=CC(=C(c2ccc(O)cc2)c2ccc(O)cc2)C=C1	-3	8.6*	-1	1	-6	29*	37*
Cc1[nH]c2ccccc2c1-c1nc(N)sc1C	3	1	-11	11	2	/	/
COc1ccc(-c2cc(C(F)(F)F)nc(S(=O)(=O)CCCC(=O)Nc3cccc(O)c3)n2)cc1OC	/	9.3*	/	/	-26	40*	32*
Cc1ccc(C(=O)NCc2ccc3c(c2)OCO3)cc1C	13	8.7*	23	-23	-16	57*	22*
CCCC1=[N+](CC)CCn2c(C)ccc21	-1	-3	36	-36	/	/	/
CCCCn1c(SCc2ccc(Cl)cc2)nc2c1c(=O)[nH]c(=O)n2C	-1	8.9*	-18	18	-4	1	10*
Cc1c(NC(=O)C(C)Oc2ccc(Br)cc2)c(=O)n(-c2ccccc2)n1C (stereo not given)	2	-3	4	-4	-3	/	/
O=C(OCC1CC(c2ccccc2Cl)=NO1)c1ccc(Br)cc1 (stereo not given)	3	7.6*	20	-20	11	11	5
Cc1ccc(S(=O)(=O)Nc2ncnc3ccccc23)cc1	21	4	-2	2	8	/	/
O=C1NC(=O)C(=Cc2ccccc2)N1	/	1	11	-11	/	/	/
COc1cccc(NC(=O)Nc2cc(C)ccc2F)c1	18	8.2*	-13	13	21	80*	25*
COc1cc2ccccc2cc1C(=O)Nc1cc(C)ccn1	56*	8.4*	-64	64	6	123*	39*
CC(C)(C)c1csc(NC(=O)CS(=O)(=O)c2ccccc2)n1	3	7.9*	/	/	-11	51*	15*
COc1cc2c(cc1OC)-c1cc(OCc3cccnc3)nc(=O)n1CC2	/	8.8*	-41	41	/	14	13*
Cc1ccc(C2=NS(=O)(=O)N(C)C(C(=O)NC(C)c3ccccc3)=C2)cc1 (stereo not given)	0	0	-1	1	-4	/	/
CCOc1ccc(C(=O)Nc2ncn[nH]2)cc1	23	2	1	-1	-12	/	/
O=c1nc(-c2ccccc2)c2ccccc2[nH]1	4	2	18	-18	-4	/	/
COc1ccc(OC)c(Nc2nc(-c3sc(C)nc3C)cs2)c1	34	3	-64	64	-2	/	/
Fc1cccc(-c2cc3nc4c(c(NCc5ccco5)n3n2)CCCC4)c1	9	6	-44	44	4	/	/
CC(=O)c1sc(Nc2cccc(C)c2)nc1C	3	7.8*	/	/	3	101*	31*
Cc1ccc(COc2ccccc2C(=S)N2CCCC2)cc1	5	8.1*	-14	14	6	51*	23*
CCN(CC(=O)NCc1cccs1)S(=O)(=O)c1ccc(F)c(F)c1F	2	1	34	-34	-1	/	/
CC1CCCN(C(=O)c2nn(C)c3c2CSc2ccccc2-3)C1 (stereo not given)	20	9.6*	-5	5	6	30*	12*
Cc1[nH]n(-c2ccccc2)c(=O)c1N=Nc1cccc([N+](=O)[O-])c1	4	0	-43	43	2	/	/
SMILES	AHR act	GAA850 FXN act	SR-BI DiI-HDL act	SR-BI DiI inh	JMJD2C inh	GAA30 FXN cntr	FXN GAA850 conf
Cc1cccc(NS(=O)(=O)c2cc([N+](=O)[O-])ccc2C)n1	1	1	-7	7	6	/	/
COc1ccccc1NS(=O)(=O)c1cccc(C(=O)N/N=C/c2c(C)nn(-c3ccccc3)c2N2CCCC2)c1	6	2	-71	?	13	/	/
CC1=CC(=C(C#N)c2nc3ccccc3s2)C=C(C)N1CC1CCCO1 (stereo not given)	25	7.8*	-88	88*	3	39*	32*
Cc1onc(-c2c(F)cccc2Cl)c1C(N)=S	-1	-2	12	-12	-29	/	/
C=CCn1c2ccccc2c(=O)c2cc(C#CC3(O)CCCCC3)ccc21	22	11*	-62	62	-16	104*	55*
COc1cc2c(cc1OC)-c1cc(N3CCCCCC3)nc(=O)n1CC2	3	13*	-13	13	-1	31*	16*
CN(C)CCNC(=O)c1cccc2nc3cccc(F)c3nc12	/	25*	14	-14	/	-3	142*
CC[C@]12c3[nH]c4ccc(Cl)cc4c3CCN1C(=O)[C@@H](CC(=O)NCC13CC4CC(CC(C4)C1)C3)C[C@@H]2C(=O)N1CCN(C(=O)c2ccco2)CC1	/	-2	8	-8	/	/	/
O=C(NNC(=S)NC(=O)c1ccc(Br)cc1)c1ccc([N+](=O)[O-])cc1	2	1	10	-10	0	/	/
CCCCC(=O)N/N=C/c1ccc(-c2ccc([N+](=O)[O-])cc2)o1	18	2	-21	21	-6	/	/
O=C1[C@H]2[C@@H](c3ccc(F)cc3)N3C(=O)N(c4cccc(F)c4)C(=O)[C@@]3(Cc3ccc(Cl)cc3)[C@H]2C(=O)N1C1CCCCC1	6	12*	7	-7	-3	20	11*
Cc1cc(NC(=O)CSc2nc(C(C)C)nc3sc(C)c(C)c23)no1	1	7.9*	-2	2	-2	-6	13*
COc1ccc(C2NC(=S)N3C(c4ccc(OC)cc4)NC(=S)N23)cc1 (stereo not given)	-2	-3	19	-19	4	/	/
O=C(Nc1cccc(Cl)c1)c1ccccc1	9	7.7*	33	-33	4	76*	20*
O=C1OC(/C(=C\Nc2cc(Cl)ccc2O)[N+](=O)[O-])c2ccccc21 (stereo not given)	45	12*	0	0	-1	51*	5
CCn1cnc2c(Nc3cccc(Cl)c3)nc(C#N)nc21	22	6	3	-3	5	/	/
COc1ccc(C(=O)NCCNC(=O)c2cnccn2)cc1	1	-1	/	/	-21	/	/
O=C(O)c1ccc(N/N=C/c2ccc(-c3cccc(Cl)c3)o2)cc1	128*	11*	-18	18	0	112*	42*
Cn1ncc2c1ncn1nc(CCc3ccccc3)nc21	4	9.1*	9	-9	3	106*	29*
